Results from PMC8293762 (Slas Discovery, 2021).

What was measured:
[1] = target: T1, HCN4 (Homo sapiens, UniProt Q9Y3Q4); type: cell-based; conditions: six repetitive hyperpolarization pulses, Fig. 2A,B
T1 sequence (Q9Y3Q4 1-1203): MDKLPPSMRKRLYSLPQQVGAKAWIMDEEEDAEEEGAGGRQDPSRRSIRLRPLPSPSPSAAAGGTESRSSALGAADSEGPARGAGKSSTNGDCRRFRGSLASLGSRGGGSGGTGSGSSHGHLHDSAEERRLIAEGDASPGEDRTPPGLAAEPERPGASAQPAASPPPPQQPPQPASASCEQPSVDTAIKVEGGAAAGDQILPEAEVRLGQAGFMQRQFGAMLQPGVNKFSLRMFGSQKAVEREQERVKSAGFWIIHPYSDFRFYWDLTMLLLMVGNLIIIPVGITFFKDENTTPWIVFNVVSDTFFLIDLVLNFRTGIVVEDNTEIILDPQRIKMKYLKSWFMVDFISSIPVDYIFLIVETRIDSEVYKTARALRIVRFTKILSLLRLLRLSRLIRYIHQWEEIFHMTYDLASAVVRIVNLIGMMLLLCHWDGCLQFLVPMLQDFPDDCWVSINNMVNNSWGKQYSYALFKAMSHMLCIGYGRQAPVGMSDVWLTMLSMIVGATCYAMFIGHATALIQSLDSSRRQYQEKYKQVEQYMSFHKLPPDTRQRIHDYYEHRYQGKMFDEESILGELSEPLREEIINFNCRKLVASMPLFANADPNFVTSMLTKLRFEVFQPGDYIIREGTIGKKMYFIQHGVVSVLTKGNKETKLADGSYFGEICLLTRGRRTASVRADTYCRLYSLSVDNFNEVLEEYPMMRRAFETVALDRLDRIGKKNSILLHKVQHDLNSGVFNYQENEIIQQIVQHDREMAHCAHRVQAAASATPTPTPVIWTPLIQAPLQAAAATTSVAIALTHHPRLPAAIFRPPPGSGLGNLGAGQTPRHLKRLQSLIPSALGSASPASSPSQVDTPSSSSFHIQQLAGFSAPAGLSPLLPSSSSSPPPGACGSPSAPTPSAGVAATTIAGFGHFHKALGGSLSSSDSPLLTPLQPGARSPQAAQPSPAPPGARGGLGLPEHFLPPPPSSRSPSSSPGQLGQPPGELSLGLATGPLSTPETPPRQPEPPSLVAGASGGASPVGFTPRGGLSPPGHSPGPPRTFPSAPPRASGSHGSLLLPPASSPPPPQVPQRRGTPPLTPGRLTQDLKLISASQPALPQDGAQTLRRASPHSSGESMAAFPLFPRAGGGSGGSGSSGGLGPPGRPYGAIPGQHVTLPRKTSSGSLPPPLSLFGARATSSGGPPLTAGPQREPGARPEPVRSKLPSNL

[2] = tested on: isolated rat right atrium; experiment: Heart rate in isolated rat right atrium in vitro; conditions: data not shown
[3] = target: T1, HCN4; experiment: Random screening of ~16,000 compounds for HCN4 blockade, IonWorks; type: cell-based; conditions: six-pulse protocol; blockade traces, Fig. 3C
How it was run: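 Human HCN4 (Thr110Ser) stably expressed in CHO-K1 cells, grown at 37 °C, then held at 30 °C for 2−8 days before recording. Perforated-patch (amphotericin B) IonWorks recording, SH mode then PPC mode. Held at −30 mV with a +10 mV leak prepulse, then six hyperpolarizing pulses. Test compound at 30 μM, DMSO 0.3% per well. Current at end of last pulse read before and 5−10 min after addition; percent inhibition from post/pre ratio.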

Use dependence of HCN4 blockade according to pulse number [1]	Molecule	Effect on heart rate in isolated rat right atrium [2]	Use dependence of HCN4 blockade over six pulses [3]
use-dependent blockade	COc1cc2c(cc1OC)CC(=O)N(CCCN(C)C[C@H]1Cc3cc(OC)c(OC)cc31)CC2 [Ivabradine]	–	–
–	COc1cc(Cl)c(S(=O)(=O)N[C@@H](C)C(=O)N2CCC(N3CCCCC3)CC2)cc1Cl [T-478, N-[(2S)-1-([1,4′-bipiperidin]-1′-yl)-1-oxopropan-2-yl]-2,5-dichloro-4-methoxybenzene-1-sulfonamide]	reduced heart rate	use-dependent blockade
–	FC(F)(F)c1cccc(-c2ccc3c(c2)CNCC3)c1 [T-524, 7-[3-(trifluoromethyl)phenyl]-1,2,3,4-tetrahydroisoquinoline]	reduced heart rate	almost the same blockade or even a decreasing blockade over six pulses
–	O=C(c1ccc(-n2cccn2)nc1)N1CCN2C(=O)OC(c3ccccc3)(c3ccccc3)[C@H]2C1 [T-788, (8aR)-1,1-diphenyl-7-[6-(1H-pyrazol-1-yl)pyridine-3-carbonyl]hexahydro-3H-[1,3]oxazolo[3,4-a]pyrazin-3-one]	reduced heart rate	almost the same blockade or even a decreasing blockade over six pulses
–	ZD7288 [reference compound]	–	almost the same blockade or even a decreasing blockade over six pulses
